We go through 27 compounds from ChEMBL document CHEMBL4402551 (Eur J Med Chem, 2020).

Activity calls are given as the source filed them. The calls are words filed in the database; no cut-off is given here.

A short description of data set [1]: Inhibition of Influenza A virus (A/Duck/Guangdong/674/2014(H5N6)) Neuraminidase N6 preincubated for 10 mins followed by MUNANA substrate addition and measured after 40 mins by fluorescence method.
Data set [2] deals with Influenza A virus. Description: Antiviral activity against Influenza A virus (A/Chicken/Hebei/LZF/2014(H5N2)) infected in chicken embryo fibroblasts assessed as protection against virus-induced cytopathic effect incubated for 48 hrs by CCK8 assay. Format: functional, organism-based.
Data set [3] in a line: Cytotoxicity against CEF after 48 hrs by CCK8 assay. Also on record: species or system Gallus gallus. To be noted: chicken, CEF cells. The method in brief:
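Uninfected chicken embryo fibroblasts are given compound, serially diluted 3-fold in DMEM with 1% FBS from a DMSO stock, at 37 °C and 5% CO2 for 48 h. Viability is read as A450 after 90 min with CCK-8 at 37 °C. CC50 is derived as for EC50.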

Data set [4] has as its system Influenza A virus. Description: Antiviral activity against Influenza A virus (A/goose/Guangdong/SH7/2013(H5N1)) infected in chicken embryo fibroblasts assessed as protection against virus-induced cytopathic effect incubated for 48 hrs by CCK8 assay. Format: functional, organism-based.
Data set [5] deals with Influenza A virus. As to the kind of experiment: Antiviral activity against Influenza A virus (A/Duck/Guangdong/674/2014(H5N6)) infected in chicken embryo fibroblasts assessed as protection against virus-induced cytopathic effect incubated for 48 hrs by CCK8 assay. Format: functional, organism-based.
For data set [6], the system named is Influenza A virus. Description: Antiviral activity against Influenza A virus (A/Chicken/China/415/2013 (H9N2)) infected in chicken embryonated eggs assessed as chicken embryo survival at 10 to 0.156 mM incubated with virus for 1 hr followed by inoculation and measured after 72 hrs relative to control. Format: functional.
Data set [7] concerns Influenza A virus. Description: Antiviral activity against Influenza A virus (A/Chicken/Hebei/LZF/2014(H5N2)) infected in chicken embryonated eggs assessed as chicken embryo survival at 10 mM incubated with virus for 1 hr followed by inoculation and measured after 72 hrs relative to control. Format: functional.
Data set [8] has as its system Influenza A virus. Description: Antiviral activity against Influenza A virus (A/Chicken/Hebei/LZF/2014(H5N2)) infected in chicken embryonated eggs assessed as protection against virus-induced chicken embryo death at 2.5 to 0.156 mM incubated with virus for 1 hr followed by inoculation and measured after 72 hrs. The format is functional, organism-based.
The test system of data set [9] is Influenza A virus. As to the kind of experiment: Antiviral activity against Influenza A virus (A/Chicken/China/415/2013 (H9N2)) infected in chicken embryonated eggs assessed as chicken embryo survival at 10 to 0.625 mM incubated with virus for 1 hr followed by inoculation and measured after 72 hrs relative to control. Format: functional.

Take `CCC(CC)O[C@@H]1C=C(C(=O)NC(C)(C)c2cn(Cc3ccc(Br)cc3)nn2)C[C@H](N)[C@H]1NC(C)=O`: in data set [1], the IC50 is > 10 µM.

`CCC(CC)O[C@@H]1C=C(C(=O)NCc2cn(Cc3ccc([N+](=O)[O-])cc3)nn2)C[C@H](N)[C@H]1NC(C)=O`: in data set [1], 1.17 µM corresponded to half-maximal inhibition (IC50).

Turning to `CCC(CC)O[C@@H]1C=C(C(=O)NC(C)(C)c2cn(Cc3ccc([N+](=O)[O-])cc3)nn2)C[C@H](N)[C@H]1NC(C)=O`, in [1], the IC50 was > 10 µM.

On to `CCC(CC)O[C@@H]1C=C(C(=O)NCc2cn(Cc3ccc(Cl)c(F)c3)nn2)C[C@H](N)[C@H]1NC(C)=O`, for which half-maximal inhibition in data set [1] (IC50) required 2.8 µM.

For `CCC(CC)O[C@@H]1C=C(C(=O)NCCc2cn(Cc3ccc(Br)cc3)nn2)C[C@H](N)[C@H]1NC(C)=O`, the IC50 in data set [1] is > 10 µM.

The compound `CCC(CC)O[C@@H]1C=C(C(=O)NCc2cn(CCc3ccc(Br)cc3)nn2)C[C@H](N)[C@H]1NC(C)=O` yielded an IC50 in data set [1] of 6.34 µM.

Consider `CCC(CC)O[C@@H]1C=C(C(=O)NCc2cn(Cc3ccccc3[N+](=O)[O-])nn2)C[C@H](N)[C@H]1NC(C)=O`, for which, in data set [1], the IC50 was > 10 µM.

`CCC(CC)O[C@@H]1C=C(C(=O)NCc2cn(Cc3cccc(F)c3)nn2)C[C@H](N)[C@H]1NC(C)=O` came in with an IC50 in data set [1] of 2 µM.

`CCC(CC)O[C@@H]1C=C(C(=O)NCc2cn(Cc3ccc(F)cc3)nn2)C[C@H](N)[C@H]1NC(C)=O`: 3.2 µM corresponded to half-maximal inhibition in [1] (IC50).

In [1], `CCC(CC)O[C@@H]1C=C(C(=O)NCc2cn(Cc3ccccc3)nn2)C[C@H](N)[C@H]1NC(C)=O` yielded an IC50 of 1 µM.

Take `CCC(CC)O[C@@H]1C=C(C(=O)NCc2cn(CCc3ccccc3)nn2)C[C@H](N)[C@H]1NC(C)=O`: the midpoint of inhibition in data set [1], the IC50, lay at 0.57 µM.

With `CCC(CC)O[C@@H]1C=C(C(=O)NCCc2cn([C@H]3C[C@H](n4cc(C)c(=O)[nH]c4=O)O[C@@H]3CO)nn2)C[C@H](N)[C@H]1NC(C)=O`, the IC50 in [1] is > 10 µM.

On to `CCC(CC)O[C@@H]1C=C(C(=O)NCc2cn(Cc3ccc(C)cc3)nn2)C[C@H](N)[C@H]1NC(C)=O`, for which 5.5 µM corresponded to half-maximal inhibition in data set [1] (IC50).

In [1], `CCC(CC)O[C@@H]1C=C(C(=O)NCc2cn(CSc3ccccc3)nn2)C[C@H](N)[C@H]1NC(C)=O` displayed an IC50 of 4.59 µM.

In [1], `CCC(CC)O[C@@H]1C=C(C(=O)NCc2cn(Cc3ccccc3Cl)nn2)C[C@H](N)[C@H]1NC(C)=O` gave an IC50 of 0.13 µM. For the same compound, the EC50 in the data set on Influenza A virus [2] amounted to 0.47 µM; with Influenza A virus [4], 3.32 µM; in the data set with Influenza A virus [5], 8.6 µM. Moreover, the CC50 at 48 h in data set [3] is > 1000 µM.

In the case of `CCC(CC)O[C@@H]1C=C(C(=O)NCc2cn(Cc3ccc(Br)cc3)nn2)C[C@H](N)[C@H]1NC(C)=O`, in data set [1], the IC50 turned out to be 0.16 µM. For the same compound, the Activity in the data set on Influenza A virus [6] was >80%; in the data set on Influenza A virus [7], 20%. The EC50 in the data set on Influenza A virus [2] amounted to 0.43 µM; in the data set on Influenza A virus [4], 2.45 µM; in the data set on Influenza A virus [5], 2.8 µM. The CC50 at 48 h in data set [3] is > 1000 µM. The result in the data set with Influenza A virus [8] was inactive.

`CCC(CC)O[C@@H]1C=C(C(=O)NCCc2cn(Cc3ccc([N+](=O)[O-])cc3)nn2)C[C@H](N)[C@H]1NC(C)=O` registered an IC50 in data set [1] of 7.6 µM. In other words, the single-digit micromolar range.

Compound `CCC(CC)O[C@@H]1C=C(C(=O)NC(C)(C)c2cn([C@H]3C[C@H](n4cc(C)c(=O)[nH]c4=O)O[C@@H]3CO)nn2)C[C@H](N)[C@H]1NC(C)=O` displayed an IC50 in data set [1] of 0.58 µM. Also, the EC50 in the data set with Influenza A virus [2] is 0.53 µM; in the data set on Influenza A virus [4], 6.28 µM; in the data set on Influenza A virus [5], > 20 µM. In addition, the CC50 at 48 h in [3] is > 1000 µM.

Consider `CCC(CC)O[C@@H]1C=C(C(=O)NCc2cn(CC(=O)N3CCOCC3)nn2)C[C@H](N)[C@H]1NC(C)=O`, for which the IC50 in data set [1] was 0.79 µM. The EC50 in the data set with Influenza A virus [2] was 1 µM; in the data set on Influenza A virus [4], 3.1 µM; with Influenza A virus [5] it was 3.78 µM. Besides, the CC50 at 48 h in data set [3] is > 1000 µM.

On to `CCC(CC)O[C@@H]1C=C(C(=O)O)C[C@H](N)[C@H]1NC(C)=O` [OSELTAMIVIR CARBOXYLATE], for which the values for the Activity with Influenza A virus [9] and in the data set with Influenza A virus [7] were >80% and 80%, respectively. Further, in data set [1], the IC50 stood at 0.018 µM. Also, the EC50 was determined as 0.18 µM in the data set with Influenza A virus [2], 0.22 µM in the data set with Influenza A virus [4] and 0.43 µM in the data set on Influenza A virus [5]. In addition, in [3], the CC50 at 48 h is > 1000 µM. Also, in the data set with Influenza A virus [8], the outcome was inactive.

For `CCC(CC)O[C@@H]1C=C(C(=O)NCc2cn(Cc3ccc(-c4ccccc4)cc3)nn2)C[C@H](N)[C@H]1NC(C)=O`, 2.2 µM corresponded to half-maximal inhibition in data set [1] (IC50).

Turning to `CCC(CC)O[C@@H]1C=C(C(=O)NCc2cn(Cc3cccc([N+](=O)[O-])c3)nn2)C[C@H](N)[C@H]1NC(C)=O`, the IC50 in data set [1] stood at 2.85 µM. This IC50 and that of the compound before are within 1.5-fold of each other.

For the compound `CCC(CC)O[C@@H]1C=C(C(=O)NCc2cn(CC(=O)N3CCCC3)nn2)C[C@H](N)[C@H]1NC(C)=O`, the IC50 in data set [1] worked out at 1.4 µM. This IC50 lies about 2-fold lower than the previous one.

`CCC(CC)O[C@@H]1C=C(C(=O)NCc2cn(C3CCCCC3)nn2)C[C@H](N)[C@H]1NC(C)=O` showed an IC50 in [1] of 2.01 µM.

Regarding `CCC(CC)O[C@@H]1C=C(C(=O)NCc2cn([C@H]3C[C@H](n4cc(C)c(=O)[nH]c4=O)O[C@@H]3CO)nn2)C[C@H](N)[C@H]1NC(C)=O`, the IC50 in data set [1] came to 0.29 µM.

As to `CCC(CC)O[C@@H]1C=C(C(=O)NCc2cn(Cc3ccccc3Br)nn2)C[C@H](N)[C@H]1NC(C)=O`, the IC50 in data set [1] was > 10 µM.

In [1], `CCC(CC)O[C@@H]1C=C(C(=O)NCc2cn(Cc3cccc(Cl)c3)nn2)C[C@H](N)[C@H]1NC(C)=O` registered an IC50 of 2.56 µM. That is a single-digit micromolar value.
